Most compounds without a hit are left out; they make up all but 2.5% or so of the library.
Bfl-1 A1 inh: inhibitors of the anti-apoptotic protein A1, read as caspase activation | MEF A1-2A-BIM cells, Caspase-Glo 3/7 luminescence, 3 h; percent of clofoctol response, vehicle zero | caspase activation, % (no concentration beside the values) | actives 0.066% (n = 330,000) | AID 2462;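 active means over half of replicate activation scores above 10%, or exactly half above 10 with the replicate mean above 10; inconclusive means replicate mean below 10 yet half the replicates above 10; inactive means over half of replicates below 10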
Exocytosis inh: blocks lytic granule exocytosis | TALL-104 LAMP-1 surface exposure, flow cytometry; cells stimulated with thapsigargin and PMA | inhibition, % at 10 µM | actives 0.66% (n = 360,000);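 active means inhibition above about 55%, limit read from the data; inconclusive means no clear call, values can overlap the other calls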
MC4R ag barr: agonists of human melanocortin 4 receptor (MC4R) beta-arrestin; U2OS MC4R beta-arrestin complementation, luminescence; percent of melanotan II response, DMSO zero; activation, % at 8.9 µM; actives 0.98% (n = 360,000);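 active means activation above a per-plate cutoff, the mean activation of sample wells on that plate plus 3 SD, cut at about 8% in these data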
MC4R antag cAMP: antagonists of human melanocortin 4 receptor (MC4R). MC4R-expressing cells, MTII-stimulated cAMP, LANCE TR-FRET. inhibition, % at 6.5 µM. actives 0.48% (n = 360,000). AID 540295;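 active means inhibition above its plate's cutoff, the mean of tested wells on that plate plus 3 SD, cut at about 29% in these data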
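system = U2OS cells with stable human MC4R expression | also added = Melanotan II challenge after compound preincubation | dosing = one concentration, 6.5 µM nominal | incubation = compound 30 min, challenge 1 h, detection 1 h | measured by = TR-FRET with Eu-cAMP and labeled anti-cAMP, 671 nm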
NTR1 agonist: agonists of human neurotensin receptor NTR1 | NTR1-U2OS beta-arrestin-GFP spot imaging, agonist mode | activation, % at 20 µM | actives 0.17% (n = 330,000) | P30989;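 active means activation at or above 40% of the spot to cytoplasm intensity ratio, with at least 20 cells analyzed; inconclusive means wells under 20 cells, flagged as cytotoxic or low count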
sPLA2-III inh: Blocks human group III sPLA2 activity; AID 743126; inhibition, % at 12.2 µM; actives 0.56% (n = 370,000); Q9NZ20; QFRET BODIPY PC-A2 liposome hydrolysis, fluorescence;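 active means inhibition above mean plus 3 SD of compounds lying within the high and low control bounds, cut at about 19% in these data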
Target sequence (Q9NZ20 whole entry, looked up): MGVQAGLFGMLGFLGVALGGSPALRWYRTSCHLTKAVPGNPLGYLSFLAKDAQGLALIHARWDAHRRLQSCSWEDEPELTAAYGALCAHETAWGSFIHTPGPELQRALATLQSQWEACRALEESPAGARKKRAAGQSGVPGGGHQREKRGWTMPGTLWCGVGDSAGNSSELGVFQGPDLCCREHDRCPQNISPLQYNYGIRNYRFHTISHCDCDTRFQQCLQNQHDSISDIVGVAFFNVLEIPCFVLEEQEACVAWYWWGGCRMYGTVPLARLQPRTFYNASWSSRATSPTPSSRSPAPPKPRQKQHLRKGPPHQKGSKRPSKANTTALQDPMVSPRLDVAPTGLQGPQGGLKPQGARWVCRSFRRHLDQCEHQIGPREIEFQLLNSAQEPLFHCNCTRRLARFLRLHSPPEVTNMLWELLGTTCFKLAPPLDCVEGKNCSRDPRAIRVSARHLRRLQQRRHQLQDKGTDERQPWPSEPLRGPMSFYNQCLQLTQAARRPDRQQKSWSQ
NTR1 ag confirm: confirmation of agonists of human NTR1. NTR1-U2OS beta-arrestin-GFP translocation imaging. actives 38% (n = 480). shares compounds with NTR1 agonist. activation, % at 20 µM;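 active means mean activation at 20 µM of at least 40%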
cAMP nonselect: U2OS forskolin cAMP inhibition counter-screen; shares compounds with MC4R antag cAMP; parental U2OS, LANCE TR-FRET; actives 26% (n = 1,600); AID 602193; inhibition, % at 6.5 µM;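 active means mean inhibition over triplicates above the low-control well mean plus 3 SD, set per campaign, cut at about 13% in these data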;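 further: signal is single emission at 671 nm which falls as cellular cAMP rises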
MC4R cAMP antag: human MC4R cAMP antagonism confirmation; shares compounds with MC4R antag cAMP; inhibition, % at 6.5 µM; MC4R-expressing cells, MTII-stimulated cAMP, TR-FRET; AID 602195; actives 27% (n = 1,600); in the data active means inhibition above about 29%
A number is an active result; – = inactive; ? = inconclusive; · = not tested or not shown.

SMILES	Bfl-1 A1 inh	Exocytosis inh	MC4R ag barr	MC4R antag cAMP	NTR1 agonist	sPLA2-III inh	others
Oc1ccc(-[n+]2c(-c3ccccc3)cc(-c3ccccc3)cc2-c2ccccc2)cc1	–	–	–	–	81	–	NTR1 ag confirm=84
COC(=O)C1=C(c2ccc(Cl)c(C(F)(F)F)c2)C[C@@H]2CC[C@H]1N2C(=O)NCc1ccc2c(c1)OCO2	–	76	–	–	–	–
CN(C)c1ccc(/C=C2/C(=O)NC(=O)N(Cc3ccco3)C2=O)cc1	–	–	–	–	–	–
CCOc1ccc(-n2c(-c3cccs3)nc3ccccc3c2=O)cc1	–	–	–	–	–	–
COc1cc2c(c(OC)c1OC)-c1ccc(OC)c(=O)cc1C(N)CC2 (stereo not drawn)	·	–	–	–	·	–
COc1ccc(C)cc1NC1=NC(C)(C)CS1	–	–	–	–	–	–
CC(C)=CCC12CN3CCN(CC(C3)C1=O)C2	–	–	–	–	–	–
COc1ccc(CN2C(=O)C(CC(=O)NCc3ccco3)CC(C(=O)N(C)C)=C2C)cc1 (stereo not drawn)	·	–	–	–	·	–
O=C1NC(=O)N(Cc2ccccc2)C(=O)/C1=C/C=C/c1ccco1	–	?	–	–	–	–
CN1C(=O)/C(=C/c2cccn2-c2ccc3ccccc3c2)C(=O)NC1=S	–	98	–	–	46	–	NTR1 ag confirm=66
COC(=O)C(O)(c1ccc(NC(=S)NC(=O)c2ccc(Cl)cc2Cl)c(C)c1)C(F)(F)F (stereo not drawn)	–	–	–	–	–	–
COc1cccc(C(c2nnnn2Cc2ccccc2)N2CCC3(CC2)C(=O)NCN3c2ccccc2)c1OC (stereo not drawn)	·	–	·	·	·	–
Cc1cc(C)cc(N2C(=O)NC(=O)/C(=C\c3cccn3-c3ccccc3)C2=O)c1	–	–	–	–	76	–	NTR1 ag confirm=67
C[C@@H]1O[C@@H](O[C@@H]2C=C3CCC4C(CC[C@]5(C)[C@@H](c6ccc(=O)oc6)CC[C@]45O)[C@@]3(C)CC2)[C@H](O)[C@H](O)[C@H]1O (stereo partly drawn)	–	–	25	–	–	–
C#C[C@]1(O)[C@H](O)CC2C3CC[C@H]4C[C@@H](O)CC[C@]4(C)C3CC[C@@]21C (stereo partly drawn)	–	–	–	–	–	–
C=CCN1C(=O)NC(=O)/C(=C\c2ccc(-c3ccccc3[N+](=O)[O-])o2)C1=O	–	–	–	–	–	–
C[C@@H]1O[C@@H](O[C@@H]2C=C3CC[C@@H]4C(CC[C@]5(C)[C@@H](c6ccc(=O)oc6)CC[C@]45O)[C@@]3(C)CC2)[C@H](O)[C@H](O)[C@H]1O (stereo partly drawn)	–	–	38	–	–	–
COc1cc(C2NCc3ccccc3-n3cccc32)ccc1O (stereo not drawn)	–	–	–	–	–	–
Cc1cc(C)cc(N2C(=O)NC(=O)/C(=C\c3cccn3-c3ccc(Cl)cc3)C2=O)c1	–	–	–	–	50	–
O=C1NC(=S)NC(=O)C1=Cc1cccn1-c1ccc(O)cc1	·	–	–	–	·	–
O=C1NC(=O)N(Cc2ccccc2)C(=O)/C1=C/c1cnn(-c2ccccc2)c1	–	·	·	·	47	·
O=C1NC(=O)N(Cc2ccco2)C(=O)/C1=C/c1ccc(-c2cccc([N+](=O)[O-])c2)o1	–	–	–	31	58	·
C/C1=C\[C@@H](C)C/C=C/[C@H]2[C@@H]3O[C@]3(C)[C@@H](C)[C@H]3[C@H](Cc4c[nH]c5ccccc45)NC(=O)[C@]32C(=O)/C=C/C(=O)[C@@H]1O	11	–	–	–	–	·
O=c1cccc2n1CC1CC2CN(S(=O)(=O)c2ccc(F)cc2)C1 (stereo not drawn)	–	–	–	–	–	–
CC(O)(CS(=O)(=O)c1cccc(C(F)(F)F)c1)C(=O)Nc1cccc(C(F)(F)F)c1 (stereo not drawn)	–	–	10.0	–	–	–
SMILES	Bfl-1 A1 inh	Exocytosis inh	MC4R ag barr	MC4R antag cAMP	NTR1 agonist	sPLA2-III inh	others
CC(=O)C1CCC2(O)C3CCC4=CC(=O)CCC4(C)C3CCC12C (stereo not drawn)	·	–	–	–	·	–
CCn1nc(/C=C/c2ccccc2)nc2c(=O)n(C)c(=O)nc1-2	·	88	–	–	–	–
CCOc1ccc(-c2cc(C)[n+](CCc3ccc(OC)c(OC)c3)c(-c3ccc(OCC)cc3)c2)cc1	–	57	–	–	–	–
COc1ccc(C(=O)O)cc1OC	·	–	–	–	·	–
Cc1cc(/C=C2/C(=O)NC(=O)N(Cc3ccco3)C2=O)c(C)n1-c1ccccc1	–	–	–	–	86	–	NTR1 ag confirm=–
CN(C)CCN(C(=O)COc1ccc(Cl)cc1)c1nc2cc3c(cc2s1)OCO3	–	–	–	–	–	–
CCOC(=O)C(O)(c1ccc(NC(=S)NC(=O)c2ccc(Cl)cc2Cl)c(C)c1)C(F)(F)F (stereo not drawn)	–	–	–	–	45	–	NTR1 ag confirm=–
O=C(O)c1cc[c]([Hg][Cl])cc1	–	–	–	70	–	·
C[CH2][Hg][S]c1ccccc1C(=O)O	–	69	–	95	97	–	NTR1 ag confirm=95;cAMP nonselect=40;MC4R cAMP antag=91
CCn1nc(-c2cccs2)nc2c(=O)n(C)c(=O)nc1-2	·	79	–	–	·	·
CN(C)c1ccc(C(=O)N/N=C/C23CC[C@@H](O)CC2(O)CC[C@@H]2[C@@H]3CCC3(C)C(C4=CC(=O)OC4)CCC23O)cc1 (stereo partly drawn)	–	–	14	–	–	–
C[C@@H]1O[C@@H](O[C@H]2C[C@@H](O)[C@]3(CO)[C@H]4[C@H](O)C[C@]5(C)[C@@H](C6COC(=O)C6)CC[C@]5(O)[C@@H]4CC[C@]3(O)C2)[C@H](O)[C@H](O)[C@H]1O (stereo partly drawn)	–	–	24	–	–	–
CNCC[C@@H](Oc1ccc(C(F)(F)F)cc1)c1ccccc1	–	–	–	–	–	–
CC(C)c1ccc(N2C(=O)NC(=O)/C(=C\C=C\c3ccco3)C2=O)cc1	–	·	·	·	42	–	NTR1 ag confirm=52
CC(Cc1ccccc1)N(C)CC1C(=O)C2CCC1C2 (stereo not drawn)	·	–	–	–	·	–

High-throughput results as filed in PubChem.
